Test results taken from ChEMBL document CHEMBL2203280, “Bicyclic peptidomimetics targeting secreted aspartic protease 2 (SAP2) from Candida albicans reveal a constrained inhibitory chemotype” (Bioorg Med Chem, 2012).

Experiments:
[1] = biological target: T1, Secreted aspartic protease 2 (Candida albicans, UniProt P0CS83); assay: Inhibition of candida albicans SAP2 using 0.05% BSA as substrate by spectrophotometric analysis
Method in brief: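 SAP2 incubated with inhibitor in 0.05% (w/v) BSA substrate, 50 mM sodium citrate pH 3.2, for 30 min at 37 °C. Stopped with 10% (w/v) TCA, held on ice 30 min, centrifuged 3000 g 10 min. Supernatant A280 read against 0.05% BSA in citrate blank. ΔOD per min taken at six inhibitor concentrations, including 5, 1 and 0.1 nM. Pepstatin A run at matching concentrations.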

[2] = biological target: T1, Secreted aspartic protease 2; assay: Inhibition of candida albicans SAP2
Method in brief: (§1)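 SAP2 protease (1 µg/mL solution) incubated with inhibitor in 0.05% (w/v) BSA, 50 mM sodium citrate pH 3.2, 30 min at 37 °C. Reaction stopped with 10% TCA, kept on ice 30 min, then centrifuged. Supernatant A280 read against a BSA-in-citrate blank. ΔOD per minute measured at inhibitor levels of 5, 1 and 0.1 µM and 5, 1 and 0.1 nM. Pepstatin A run as reference at the same concentrations.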

[3] = biological target: Secreted aspartic protease 2 (Candida albicans) (UniProt P0CS83); assay: Ratio of pepstatin A IC50 to compound IC50 for candida albicans SAP2 by spectrophotometric analysis; method in brief: as §1
Chain of Secreted aspartic protease 2 (Candida albicans) (P0CS83 57-398 limits assumed): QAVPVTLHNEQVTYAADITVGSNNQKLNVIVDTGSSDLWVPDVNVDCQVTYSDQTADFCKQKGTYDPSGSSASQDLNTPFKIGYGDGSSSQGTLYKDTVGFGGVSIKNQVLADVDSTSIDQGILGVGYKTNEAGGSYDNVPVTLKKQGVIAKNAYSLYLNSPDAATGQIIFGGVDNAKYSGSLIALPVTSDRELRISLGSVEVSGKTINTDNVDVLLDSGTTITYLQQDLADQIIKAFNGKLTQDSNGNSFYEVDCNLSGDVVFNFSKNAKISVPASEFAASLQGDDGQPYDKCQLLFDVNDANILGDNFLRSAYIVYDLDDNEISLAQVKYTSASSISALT

T1 sequence (P0CS83 whole entry): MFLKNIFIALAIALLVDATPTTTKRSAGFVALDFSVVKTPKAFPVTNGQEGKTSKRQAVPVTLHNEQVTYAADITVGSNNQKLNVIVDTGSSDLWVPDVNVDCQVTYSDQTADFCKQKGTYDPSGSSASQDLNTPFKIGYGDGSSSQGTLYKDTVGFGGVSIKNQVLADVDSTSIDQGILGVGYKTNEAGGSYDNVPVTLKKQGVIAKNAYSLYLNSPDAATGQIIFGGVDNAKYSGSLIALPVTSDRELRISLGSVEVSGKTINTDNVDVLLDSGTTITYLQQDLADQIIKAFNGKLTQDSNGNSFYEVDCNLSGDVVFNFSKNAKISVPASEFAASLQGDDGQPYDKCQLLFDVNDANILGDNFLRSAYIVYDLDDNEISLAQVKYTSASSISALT

| Ki [2] [nM] | Compound | IC50 [1] [nM] | Ratio IC50 [3] |
| --- | --- | --- | --- |
|  | CC(C)C[C@@H](CO)NC(=O)C1O[C@H]2CN(Cc3ccccc3)C(=O)[C@@H]1O2 (stereo partly drawn) | 550 |  |
|  | CC(C)C[C@H](CO)NC(=O)C1O[C@H]2CN(Cc3ccccc3)C(=O)[C@@H]1O2 (stereo partly drawn) | > 10000 |  |
|  | COC(=O)[C@H](CC(C)C)N1C[C@@H]2O[C@@H](C(=O)N3CCCCC3)[C@@H](O2)C1=O | 900 |  |
| 12 | CCCCNC(=O)[C@H](C[C@H](O)[C@H](CC1CCCCC1)NC(=O)[C@H](CCCC)N1CCN(C(=O)N2CCN(C)CC2)[C@H](Cc2ccccc2)C1=O)C(C)C |  |  |
|  | CC(C)C[C@@H](CO)NC(=O)C1O[C@@H]2CN(Cc3ccccc3)C(=O)[C@H]1O2 (stereo partly drawn) | 1100 |  |
|  | CC(C)CC(=O)N[C@H](C(=O)N[C@H](C(=O)N[C@@H](CC(C)C)[C@@H](O)CC(=O)N[C@@H](C)C(=O)N[C@@H](CC(C)C)[C@@H](O)CC(=O)O)C(C)C)C(C)C [PEPSTATIN] | 90 |  |
|  | COC(=O)[C@@H](CC(C)C)N1C[C@H]2O[C@H](C(=O)N3CCCCC3)[C@H](O2)C1=O | 740 |  |
|  | COC(=O)[C@H](CC(C)C)N1C[C@H]2O[C@H](C(=O)N3CCCCC3)[C@H](O2)C1=O | > 10000 |  |
|  | CC(C)C[C@H](CO)NC(=O)C1O[C@@H]2CN(Cc3ccccc3)C(=O)[C@H]1O2 (stereo partly drawn) | > 10000 |  |
|  | O=C([C@H]1O[C@@H]2CN(Cc3ccccc3)C(=O)[C@H]1O2)N1CCCCC1 | 980 |  |
|  | O=C([C@@H]1O[C@H]2CN(Cc3ccccc3)C(=O)[C@@H]1O2)N1CCCCC1 | 30 | 3 |
|  | COC(=O)[C@@H](CC(C)C)N1C[C@@H]2O[C@@H](C(=O)N3CCCCC3)[C@@H](O2)C1=O | 890 |  |
